Hits are enriched below; roughly 3% of the tested compounds scored in any of these assays.
PvdQ inh = P. aeruginosa PvdQ acylase inhibitors, primary screen, biochemical, fluorescence, plate reader and imaging, single point; purified PvdQ acylase; inhibition, % at 10 µM; hit rate 0.063% among 340,000; AID 488965, 2010; in the data active = inhibition above about 30%, passing the limit was not always enough; inconclusive = no clear call, values can overlap the other calls
CaV13 ICDI inh = Disruptors of the CACNA1D IQ motif to Ca2+-dependent inactivation inhibitor domain association, primary screening, Förster resonance energy transfer in intact living …; HEK cells, CFP/YFP FRET ICDI-IQ, plate reader, 10 min; percent FRET-ratio fall versus neutral wells; inhibition, % at 12.3 µM; hit rate 0.098% among 340,000; AID 743397;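 active = mean replicate inhibition of at least 30% and at least 1% of replicates passing that level; inconclusive = only one of the two criteria is met; inactive = neither criterion is met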
N-glyco inh = increase of ERlucT glycosylation luciferase signal, primary screen, N-linked glycosylation inhibitor project, D54 ERlucT cells, luminescence, set 2. D54 ERlucT glycosylation luciferase reporter, 24 h; percent of 100 nM tunicamycin response. AID 588692, 2011. hit rate 0.23% among 360,000. reporter increase, % at 12.5 µM;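 active = mean luciferase reporter signal, scaled so untreated is 0 and the glycosylation-blocking control 100, at or above a set limit in every replicate; inconclusive = mean reaches the limit but not every replicate does; inactive = mean below the limit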;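 note: luciferase carries N-glycosylation sites so blocking glycosylation raises the light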
T cruzi repl = inhibitors of intracellular T. cruzi growth, primary screen, luminescence, NIH3T3 host cells. inhibition, % (concentration not given with the values). hit rate 1.4% among 300,000. T. cruzi beta-gal in NIH3T3, 90 h;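 active = mean inhibition across valid replicates above about 55%, limit read from the data; inconclusive = mean below that limit but half or more replicates reach it; inactive = mean below it, under half of replicates reach it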;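 note: signal also drops with host cell toxicity which is not excluded here; higher percent means less beta-gal luminescence so fewer parasites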
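Material: NIH/3T3 host cells with β-galactosidase reporter T. cruzi; Input: 5,000 host fibroblasts per well; Medium: DMEM, 2% fetal bovine serum; Compound: 50 nL DMSO compound solution per well; Schedule: 3 h host attachment, then at least 90 h co-culture; Detection: luminescent β-galactosidase signal after 60 min lysis.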
HSF-1 act = HSF-1 activators, primary screen, NIH3T3-HGL cells, MG132 stress, luminescence, single point. NIH3T3-HGL HSF-1 luciferase reporter, 8 h; 100% = twice DMSO control signal. activation, % at 9 µM. hit rate 1.7% among 300,000. AID 504408, 2011;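 active = mean replicate activation of at least 50% with a set share of replicates each reaching 50%; inconclusive = only one of those two conditions met; inactive = mean below 50% and too few replicates reaching it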
PfHsp90 set2 = growth inhibition of PfHsp90-expressing yeast, primary screen, antimalarial PfHsp90 inhibitor project, S. cerevisiae, BacTiter-Glo luminescence, single point, set 2 | BacTiter-Glo ATP, 48 h; yeast lacking PDR1 and PDR3 efflux regulators | hit rate 0.32% among 310,000 | inhibition, % at 9.4 µM;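 active = every replicate shows inhibition above about 80%, whatever the replicate mean, limit read from the data; inconclusive = mean inhibition reaches the set limit but some replicate falls short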
Large screens that a line does not name were inactive.

O=[N+]([O-])c1ccc(NN=Cc2cccc3ccccc23)nc1	none (no result: T cruzi repl, HSF-1 act)
CCOc1ccc(NC(=O)CC2C(=O)N(C)C(=S)N2CCCc2ccccc2)cc1 (stereo not given)	T cruzi repl 55
O=C(Nc1scc(-c2ccc(F)cc2)c1C(=O)O)c1ccco1	none
CCOC(=O)C(=Cc1ccc(N(C)C)cc1)C(=O)c1ccccc1	none (no result: PvdQ inh, T cruzi repl, HSF-1 act, PfHsp90 set2)
CC(C)S(=O)(=O)N[C@@H]1c2cc3c(cc2[C@H](c2ccccc2)[C@H]1C)OCO3	none (no result: PvdQ inh, N-glyco inh, T cruzi repl, HSF-1 act, PfHsp90 set2)
CN(C)CCCn1c(=O)n(CCc2ccccc2)c(=O)c2c3c(sc21)CCCCC3	T cruzi repl 61
C[C@]12Cc3ccccc3C1CC1=N[C@@H](C3CCCCC3)O[C@@]13C[C@@H]2C(=O)N3C1CCN(Cc2ccccc2)CC1 (stereo not given in full)	none (no result: PvdQ inh, N-glyco inh, T cruzi repl, HSF-1 act, PfHsp90 set2)
Cc1ccc(CNC(=O)Nc2ccccc2)cc1	none
COC(=O)[C@@]1(Sc2ccc(C)cc2)CC(=O)N(c2ccccc2)[C@@H]1c1ccccc1	none (no result: PvdQ inh, N-glyco inh, T cruzi repl, HSF-1 act, PfHsp90 set2)
O=C(NCc1cccnc1)c1ccc(-c2ccc(Cl)cc2)o1	none
Cn1ccnc1SCC(=O)Nc1cccc(C(F)(F)F)c1	none (no result: CaV13 ICDI inh)
C[C@@]12C(=O)Nc3cc(F)c(F)cc3C(=O)N1[C@H]1c3ccccc3OC[C@@H]1[C@@H]2c1ccccc1	N-glyco inh inconclusive (no result: T cruzi repl, HSF-1 act)
CCOC(=O)c1ccc(NC(=O)C2CC3CCC2C3)cc1 (stereo not given)	HSF-1 act 63.9 (no result: PvdQ inh, PfHsp90 set2)
Cc1ccc(-c2cc(C(F)F)n3ncc(C(=O)N4CCN5CCCC5C4)c3n2)cc1 (stereo not given)	none
N#CN(Cc1ccccc1)Cc1ccccc1	PvdQ inh 92.3
Cc1cc2c(cc1C)CSC(c1c(O)ccc3ccccc13)SC2	PfHsp90 set2 100
CSc1ncccc1C(=O)N1CCC(C)(C(=O)O)C1 (stereo not given)	none (no result: PvdQ inh, T cruzi repl, HSF-1 act, PfHsp90 set2)
O=C(Cn1c(-c2ccccc2)c[n+]2ccsc12)c1ccc([N+](=O)[O-])cc1	T cruzi repl 75.0
Cc1ccc(Sc2ccc(NC(=O)CCl)cc2)c(C)c1	HSF-1 act 76 (no result: PvdQ inh, N-glyco inh, PfHsp90 set2)
S=c1[nH]nc(COc2ccccc2)n1/N=C/C(Cl)=C/c1ccccc1	HSF-1 act 151 (no result: PfHsp90 set2)
CN(CC1CCCN(CCc2cccc(C(F)(F)F)c2)C1)C(=O)c1cc2ccccc2o1 (stereo not given)	T cruzi repl 65
COc1ccc2nc(N(CCN(C)C)C(=O)c3ccc4c(c3)OCCO4)sc2c1	T cruzi repl 65
Cc1ccccc1OCCCCCn1ccnc1	T cruzi repl 67
CCCn1c(=NC(=O)c2ccco2)c(C(=O)OCC)cc2c(=O)n3ccccc3nc21	none (no result: CaV13 ICDI inh)
S=C(NCCc1ccc(Cl)cc1)NC1CCCC1	none
CCCCNC(=O)c1nc(C2CCN(S(=O)(=O)c3c(F)cccc3F)CC2)oc1-c1ccccc1	none (no result: PvdQ inh, CaV13 ICDI inh, T cruzi repl, HSF-1 act, PfHsp90 set2)
Cc1ccc(C)c(OCCn2ccnc2)c1	none (no result: CaV13 ICDI inh)
CCCn1c(SCC(=O)c2cc(OC)ccc2OC)nnc1C(C)C	HSF-1 act 90
CC(C)(C)/C(O)=C(/C#N)c1nc2ccccc2[nH]1	none (no result: PfHsp90 set2)
OC(c1ccccc1)(c1ccccc1)C1CCN(CCCOc2ccc(-c3cncnc3)cc2)CC1	none (no result: PvdQ inh, N-glyco inh, T cruzi repl, HSF-1 act, PfHsp90 set2)
O=[N+]([O-])c1ccc(NCc2ccc(Cl)cc2)nc1	none
COc1ccc(C2CC(c3ccccc3)=NN2c2ccc(C(N)=O)cc2)cc1 (stereo not given)	CaV13 ICDI inh 83
Cc1ccc(Cl)cc1-c1cc(C(=O)N2CCN(c3ccncc3)CC2)[nH]n1	none (no result: PvdQ inh, T cruzi repl, HSF-1 act, PfHsp90 set2)
COc1cc(/C=C(\C#N)c2nc3c(s2)CCCC3)ccc1O	none (no result: PvdQ inh, CaV13 ICDI inh, N-glyco inh, PfHsp90 set2)
CC1Cc2ccccc2N1C(=O)COC(=O)/C=C/c1ccc(F)cc1 (stereo not given)	none (no result: T cruzi repl, HSF-1 act)
COC(=O)c1c(NC(=O)Cn2cnc([N+](=O)[O-])n2)sc2c1CCC(C)C2 (stereo not given)	T cruzi repl 58
CCOc1ccccc1C(=O)Nc1cc(Cl)ccc1O	none
O=[N+]([O-])c1cccc(NC(=S)N2CCc3ccccc3C2)c1	none
Clc1ccccc1OCCCCn1ccnc1	T cruzi repl 63 (no result: CaV13 ICDI inh)
Cc1ccccc1NC1=CC(=O)CC(C)(C)C1	none
S=C(Nc1cc(Cl)cc(Cl)c1)NC1CCN(Cc2ccccc2)CC1	none (no result: N-glyco inh)
COc1ccc(S(=O)(=O)NCC(c2cccnc2)N2CCN(Cc3ccccc3)CC2)cc1 (stereo not given)	T cruzi repl 54.6
CN(Cc1ccccc1)Cc1c[nH]c2ccccc12	T cruzi repl 55
CCn1c(SCC(=O)c2ccccc2)nc2sc3c(c2c1=O)CCN(C)C3	T cruzi repl 64
COc1cccc(CN(C)Cc2c(O)ccc3ccccc23)c1	HSF-1 act 97
O=c1[nH]c(Nc2ccccc2Cl)cc2ccccc12	CaV13 ICDI inh active, HSF-1 act 61
COc1ccc(NC(=O)c2ccc([N+](=O)[O-])s2)c([N+](=O)[O-])c1	T cruzi repl 64
CC1CN(c2nc3ccccc3nc2C(C#N)C(=O)OC2CCCCC2)CC(C)O1 (stereo not given)	T cruzi repl 63 (no result: PfHsp90 set2)
COc1cccc(CC(=O)NCC2CCN(C(=O)C(=O)c3cccs3)CC2)c1	none (no result: PvdQ inh, N-glyco inh, T cruzi repl, HSF-1 act, PfHsp90 set2)
CCOC(=O)c1c(-c2ccccc2)csc1NC(=O)c1cccc(N2C(=O)CCC2=O)c1	HSF-1 act 85.1 (no result: PfHsp90 set2)
NC(=O)[C@@H]1CCCN1C(=O)[C@H]1O[C@@H](n2ccc(N)nc2=O)[C@H](O)[C@@H]1O	none (no result: PvdQ inh, N-glyco inh, T cruzi repl, HSF-1 act, PfHsp90 set2)
CCOc1ccc(-n2cc(C(=O)N3CCC(C)CC3)c3cc(OC)c(OC)cc3c2=O)cc1	HSF-1 act 66.1
COc1ccc(COc2ccc3c(C)cc(=O)oc3c2)cc1	none
COc1cc2c(cc1OC)C(C)N(S(=O)(=O)c1ccc(C)cc1)CC2 (stereo not given)	HSF-1 act 60
CC1=C(C(=O)c2ccccc2)C(c2cn(-c3ccccc3)nc2-c2ccc(Cl)cc2)NC(=S)N1 (stereo not given)	T cruzi repl 59.9 (no result: CaV13 ICDI inh)
Nc1[nH]c(C(=O)c2ccccc2)c(-c2ccccc2Cl)c1C(=O)c1ccccc1	none (no result: PvdQ inh, N-glyco inh, T cruzi repl, HSF-1 act, PfHsp90 set2)
